Source: PubChem BioAssay (several laboratories)
A selection: hits, their analogues and other compounds. The true share with any hit is near 6.4%.
GRIN3A LBD mod = binders of NR3A ligand-binding domain, primary screen, biophysical, differential scanning fluorimetry, uHTS | NR3A LBD differential scanning fluorimetry, Tm shift; 0% = protein alone, 100% = glycine-bound protein | Glutamate receptor ionotropic, NMDA 3A (GRIN3A) ligand-binding domain | AID 1259313, 2017 | 2.5% of 340,000 active | Tm shift relative to glycine control, % at 25 µM;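 active = melting temperature shift of at least 10% of the positive control shift, at one fixed dose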
MPTP inh = mitochondrial permeability transition pore inhibitors, primary screen, biochemical, isolated mouse mitochondria, absorbance. Ca2+ swelling absorbance, 30 min. inhibition, % at 10 µM. 1.4% of 360,000 active;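 active = inhibition of 50% or more, scaled per plate between neutral and stimulator controls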;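 note: 0% = DMSO wells given calcium and 100% = 1 mM EGTA wells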
WT yeast gro inh = growth inhibition of WT strain, primary screen, mitochondrial fusion inhibitor project, WT and mutant strains, chemical genetic; mitochondrial fusion phenotypic screen; inhibition, % at 10 µM; 2.1% of 190,000 active; in the data active = inhibition above about 58%; tested in S. cerevisiae
EBV gp42 inh = Epstein-Barr virus gp42 inhibitors, primary screen, biochemical, uHTS, fluorescence polarization; Glycoprotein 42 (Epstein-Barr virus (strain AG876)), Q1HVG2; inhibition, % (tested at 21.74 µM); Fluorescence polarization binding assay, mP read-out; 0.42% of 220,000 active; in the data active = inhibition above about 50%
Target sequence (Q1HVG2 whole entry, looked up): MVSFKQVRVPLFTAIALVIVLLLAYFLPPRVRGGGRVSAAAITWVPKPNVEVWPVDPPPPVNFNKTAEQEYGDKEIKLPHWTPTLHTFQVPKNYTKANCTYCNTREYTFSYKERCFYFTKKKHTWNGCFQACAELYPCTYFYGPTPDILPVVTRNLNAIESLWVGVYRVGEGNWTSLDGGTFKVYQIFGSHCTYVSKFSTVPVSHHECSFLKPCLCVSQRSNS
CHOP inh = inhibitors of CHOP promoter induction, primary screen, cell-based, unfolded protein response, luciferase reporter. CHO-K1 CHOP-promoter luciferase, tunicamycin-induced, 15-18 h. inhibition, % at 10 µM. 3.8% of 220,000 active. AID 2732, 2010;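 active = compounds that reduced the stress-induced luciferase reporter signal by more than about 70% of percent inhibition, limit read from the data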;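 note: 0% = tunicamycin plus vehicle and 100% = wells without tunicamycin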
TbMetRS inhib = T. brucei MetRS inhibitors, primary screen, biochemical, luminescence. methionyl-tRNA synthetase (Trypanosoma brucei brucei). purified T. brucei MetRS, ATP depletion, Kinase-Glo luminescence. inhibition, % at 11.9 µM. 0.4% of 360,000 active. AID 624268, 2012;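 active = inhibition above a per-plate cutoff of the control wells' mean inhibition plus 3 SD, cut at about 5.5% in these data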;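 note: 0% = DMSO wells median and 100% = median of wells with control inhibitor compound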
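Test system – parasite MetRS enzyme · Reagent – substrates ATP, L-methionine and bulk Escherichia coli tRNA · Doses – 11.9 µM compound single dose, 0.9% DMSO · Times – 15 min enzyme-compound preincubation, 2 h reaction, 10 min detection, 25 °C · Signal – Kinase-Glo luminescence, ATP depletion format · Controls – DMSO-only wells as low control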
* marks the source's active call; other numbers are inactive results; / = not tested or not shown.

SMILES | GRIN3A LBD mod | MPTP inh | WT yeast gro inh | EBV gp42 inh | CHOP inh | TbMetRS inhib
COc1ccc(/C=C/C(=O)Nc2nnc(C(C)C)s2)cc1OC | 2 | 3 | / | -2 | 59 | 0
COc1ccc(C(=O)O/N=C(/c2ccccc2)c2ccncc2)cc1 | 1 | -2 | -7 | -12 | -9 | -1
COc1cc(/C(C)=N/NC(=O)C(O)(c2ccccc2)c2ccccc2)ccc1O | 0 | 0 | -1 | 7 | 11 | 0
CCOC(=O)CSc1nc2c([nH]c3ccccc32)c(=O)n1C | 3 | 0 | -10 | -14 | 76* | -1
CC(C)(CNS(=O)(=O)c1ccc(Br)s1)N1CCOCC1 | 0 | -3 | / | / | / | 0
Cc1cccc(-c2noc(CN(C)C(=O)c3ccoc3C)n2)c1 | -2 | 0 | / | / | / | 0
O=C(Cn1cnc2c(cnn2-c2ccc(Cl)cc2)c1=O)N1CCN(c2ccccc2)CC1 | -1 | 4 | 1 | -16 | 91* | 0
Cc1ccc(/C=N/NC(=O)c2c[nH]c3ccccc23)s1 | 35* | 1 | -8 | -3 | -28 | 0
Cc1ccc(NC(=O)Cc2ccccc2Cl)cc1S(=O)(=O)N(C)C | -2 | 6 | -11 | -16 | 21 | -1
CC(C)c1cc(C(=O)OCC(=O)NC(=O)NCc2ccco2)c(O)c(C(C)C)c1 | -4 | 3 | 25 | -8 | 102* | 0
CCOC(=O)c1nn(-c2ccc(Cl)cc2)c(=O)c(C#N)c1C | 1 | 1 | / | / | / | 0
CC(=O)c1c(C)oc2c1cc(O)c1ccccc12 | 0 | 7 | / | 3 | -17 | -1
CC(Oc1ccccc1F)C(=O)Nc1ccc2ccccc2c1 (stereo not given) | -12 | 1 | -17 | -4 | 88* | 0
CC1(C(=O)NCc2cccc(Cl)c2)Cc2c(-c3ccc4c(c3)OCO4)ccnc2O1 (stereo not given) | / | 0 | / | / | / | 0
CC(C)C[C@H](NC(=O)c1nc[nH]c1C(=O)NCC(=O)OC(C)(C)C)C(=O)OC(C)(C)C | -7 | -2 | / | -16 | 84* | 0
CSc1nsc(SC)c1NC(=O)N1CCCC1 | 2 | -2 | -10 | -8 | 57 | -1
CC(C)(C)OC(=O)[C@H](Cc1ccccc1)NC(=O)c1[nH]cnc1C(=O)Nc1cccc(Cl)c1 | -15 | 1 | / | 1 | 29 | 1
Cc1nn(C)c(C)c1NC(=O)CSc1nc(Cc2ccccc2)nc2c1cnn2-c1ccccc1 | -4 | 0 | / | / | / | 0
O=C(C[n+]1ccccc1)Nc1ccc(Cl)c([N+](=O)[O-])c1 | -1 | 0 | / | / | / | 2
Cn1c(SCC(=O)Nc2ccc3[nH]c(=O)[nH]c3c2)nnc1-c1ccccc1 | 0 | -3 | / | / | / | 0
CCCCCCCCCCCC(=O)NC(C(=O)OCC)C(O)c1cccc([N+](=O)[O-])c1 (stereo not given) | -4 | 50 | 31 | -4 | 92* | 0
Cc1[nH]c2ccccc2c1C(=O)C(=O)N1CCCc2ccccc21 | -1 | 0 | 21 | 9 | 25 | 2
CCc1ccc(C2=NN(c3ccc(S(N)(=O)=O)cc3)C(c3ccc(F)cc3)C2)cc1 (stereo not given) | 8 | 3 | 94* | -22 | 90* | 1
COc1ccc(O)c(C(=O)CC(=O)c2cccnc2)c1 | 0 | -4 | / | / | / | 0
COc1ccccc1C=C(C(=O)c1ccccc1)c1ccccc1 | / | 0 | / | / | / | -1
SMILES | GRIN3A LBD mod | MPTP inh | WT yeast gro inh | EBV gp42 inh | CHOP inh | TbMetRS inhib
CCCCNC(=S)N(C)/N=C/c1ccc2c(c1)OCO2 | -1 | 0 | 78* | -11 | 37 | 0
CCOC(=O)C1=C(c2ccccc2)NC(SCC(=O)Nc2ccc(C)cc2)=C(C#N)C1c1ccco1 (stereo not given) | 4 | 20 | 1 | -12 | 94* | 0
O=C(O)c1ccc(NC2=C(Cl)C(=O)c3ccccc3C2=O)cc1 | -2 | 7 | / | 8 | 34 | 0
O=C(NCc1ccccc1)c1cccc(F)c1F | -2 | 1 | 17 | -15 | -15 | 1
Cc1ccc(C(=O)Nc2nnc(-c3ccco3)o2)cc1C | 5 | 1 | 19 | -24 | -22 | 0
COc1ccc(OCC(=O)NNC(=O)c2cccnc2)cc1 | 1 | -1 | -4 | -15 | -26 | 0
O=C(N/N=C/c1ccc(-c2cccc(C(F)(F)F)c2)o1)c1ccccc1Br | 15* | 3 | -3 | 6 | 42 | 1
Cc1ccc(NC(=O)c2ncn(CC(=O)NCc3ccccc3)n2)cc1C | 0 | 0 | / | / | / | 0
C(=N/Nc1nc(-c2ccccc2)cc(-c2ccccc2)n1)/c1cccnc1 | -8 | 1 | 68* | -2 | 8 | 0
CCC1(C)Cc2ccccc2-c2nc(-c3ccccc3)oc(=O)c21 (stereo not given) | 2 | 3 | 42 | 2 | 80* | 0
COC(=O)c1ccc(Cn2nc(C(F)(F)F)cc2C)cc1 | 17* | -1 | 14 | 7 | 10 | -1
Cc1cccc(NC(=O)c2ccc(NS(=O)(=O)c3cccc4cccnc34)cc2)c1 | 30* | 0 | / | / | / | 0
CC(C)CNS(=O)(=O)c1ccc(S(=O)(=O)N2CCCN(Cc3ccccc3)C2)cc1 | 13* | 1 | 83* | -10 | 37 | -1
COc1ccc(OC)c(S(=O)(=O)n2nc(C)cc2C)c1 | 1 | 0 | -6 | -6 | 13 | 0
CS(=O)(=O)N1CCN(C(=O)c2csc3ccccc23)CC1 | 0 | 1 | -10 | -7 | -23 | 1
O=c1cc(N2CCC3(CC2)OCCO3)[nH]c(=O)n1C1CCCCC1 | -1 | 12 | -12 | -57 | -23 | 0
CC(C)(C)C(=O)NCCN1CCN(C(=O)C(C)(C)C)CC1 | 673* | 0 | 19 | -9 | 3 | 0
Cc1ccsc1/C=C1\CCc2ccccc2C1=O | 1 | 0 | 38 | 0 | 77* | -2
CC1(C)Cc2ccccc2-c2nnc(SCC(=O)N3CCc4ccccc43)n21 | 0 | 4 | -14 | -11 | 77* | -1
COc1cc(NC(=O)CSc2nc3ncnc(N)c3[nH]2)c(C(=O)O)cc1OC | 0 | 0 | / | / | / | -1
COc1ccccc1NC(=O)/C(=C/c1cccc([N+](=O)[O-])c1)c1ccccc1 | 11* | 0 | 30 | -6 | 26 | -1
CCOc1ccc(NC(C)c2cc(Cl)ccc2O)cc1 (stereo not given) | -12 | 4 | 7 | -2 | -1 | -1
CCOc1cc(C2C(C#N)=C(N)OC3=C2C(=O)CC(C)(C)C3)cc([N+](=O)[O-])c1O (stereo not given) | -1 | 1 | -44 | -9 | 5 | 0
